Experiments:
PC-3 [1] = assay: Antiproliferative activity against human PC3 cells assessed as decrease in cell viability after 3 days by WST assay; format: functional, cell-based; details: PC-3, 72 h
How it was run: (§1)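 Cells were seeded at 3,200 per well. PC-3 and LNCaP were grown in RPMI-1640 and DU-145 in EMEM, each with 10% FBS and 1% penicillin/streptomycin, at 37 °C and 5% CO2. Cells were exposed for 3 days to at least five concentrations, with DMSO as vehicle control. WST-1 reagent was then added for 3 h at 37 °C and absorbance read at 430 nm. IC50 came from linear inhibition, averaged over triplicates.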

DU-145 [2] = assay: Antiproliferative activity against human DU145 cells assessed as decrease in cell viability after 3 days by WST assay; format: functional, cell-based; details: DU-145, 72 h; how it was run: as §1
LNCaP [3] = assay: Antiproliferative activity against human LNCAP cells assessed as decrease in cell viability after 3 days by WST assay; format: functional, cell-based; details: 72 h; how it was run: as §1
PC-3 [4] = assay: Potency index, ratio of curcumin IC50 to test compound IC50 for human PC3 cells; format: functional
DU-145 [5] = assay: Potency index, ratio of curcumin IC50 to test compound IC50 for human DU145 cells; format: functional
LNCaP [6] = assay: Potency index, ratio of curcumin IC50 to test compound IC50 for human LNCAP cells; format: functional
PWR-1E [7] = assay: Antiproliferative activity against human PWR-1E cells expressing androgen receptor and PSA assessed as decrease in cell viability after 3 days by WST assay; format: functional, cell-based; details: 72 h
How it was run: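 Non-malignant prostate epithelial PWR-1E (adenovirus 12/SV40-immortalized) was seeded at 5,000 per well. Cells were exposed for 3 days at 37 °C in a CO2 incubator to at least five concentrations, with DMSO as vehicle control. WST-1 reagent was then added for 3 h at 37 °C and absorbance read at 430 nm. IC50 came from linear inhibition, as the mean of triplicate determinations.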

PWR-1E [8] = assay: Potency index, ratio of curcumin IC50 to test compound IC50 for human PWR-1E cells expressing androgen receptor and PSA; format: functional
[9] = Antiproliferative activity against human LNCaP95 cells expressing androgen receptor splice variants assessed as decrease in cell viability after 5 days by trypan blue exclusion assay; format: functional, cell-based; details: LNCaP-95, 120 h
VCaP = assay: Antiproliferative activity against human VCaP cells expressing androgen receptor splice variants assessed as decrease in cell viability after 5 days by trypan blue exclusion assay; format: functional, cell-based; details: 120 h
CWR22R = assay: Antiproliferative activity against human 22Rv1 cells expressing androgen receptor splice variants assessed as decrease in cell viability after 5 days by trypan blue exclusion assay; format: functional, cell-based; details: 22Rv1, 120 h
[10] = Plasma concentration in Sprague-Dawley rat at 10 mg/kg administered via oral gavage measured at 1 hr by HPLC-MS/MS analysis; format: ADME, organism-based
[11] = Plasma concentration in Sprague-Dawley rat at 10 mg/kg administered via oral gavage measured at 3 hrs by HPLC-MS/MS analysis; format: ADME, organism-based
[12] = Plasma concentration in Sprague-Dawley rat at 10 mg/kg administered via oral gavage measured at 6 hrs by HPLC-MS/MS analysis; format: ADME, organism-based
[13] = Plasma concentration in Sprague-Dawley rat at 10 mg/kg administered via oral gavage measured after 1 day by HPLC-MS/MS analysis; format: ADME, organism-based
[14] = Tmax in Sprague-Dawley rat at 10 mg/kg administered via oral gavage by HPLC-MS/MS analysis; format: ADME, organism-based; details: in vivo
[15] = Cmax in Sprague-Dawley rat at 10 mg/kg administered via oral gavage by HPLC-MS/MS analysis; format: ADME, organism-based; set-up: dose 10 mg/kg, route oral; details: in vivo
[16] = AUC in Sprague-Dawley rat at 10 mg/kg administered via oral gavage by HPLC-MS/MS analysis; format: ADME, organism-based; details: in vivo
Rattus norvegicus [17] = assay: Acute toxicity in Sprague-Dawley rat assessed as mortality at 10 mg/kg administered via oral gavage after 48 hrs; format: organism-based; details: in vivo
How it was run: (§2)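 Male Sprague-Dawley rats (250–300 g, n = 4) each received a single 10 mg/kg oral gavage dose. The vehicle was 5% DMSO, 40% polyethylene glycol 400 and 55% saline. Blood was drawn from the lateral tail vein at 1, 3, 6 and 24 h for plasma drug levels. Toxicity was scored as observed deaths after dosing.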

PC-3 [18] = assay: Cell cycle arrest in human PC3 cells assessed as accumulation at G0/G1 phase at 4 uM after 16 hrs by propidium iodide staining-based flow cytometric method (reference value: 51 to 52%); format: functional
PC-3 [19] = assay: Cell cycle arrest in human PC3 cells assessed as accumulation at G0/G1 phase at 4 uM after 24 hrs by propidium iodide staining-based flow cytometric method (reference value: 59 to 62%); format: functional
PC-3 [20] = assay: Cell cycle arrest in human PC3 cells assessed as accumulation at G2 phase at 4 uM after 24 hrs by propidium iodide staining-based flow cytometric method (reference value: 24%); format: functional
PC-3 [21] = assay: Induction of apoptosis in human PC3 cells assessed as viable cells at 2 uM after 16 hrs by F2N12S/CYTOX AADvanced double staining-based flow cytometric method (reference value: 95%); format: functional; details: PC-3, 16 h, read-out: Activity
PC-3 [22] = assay: Induction of apoptosis in human PC3 cells assessed as early apoptotic cells at 2 uM after 16 hrs by F2N12S/CYTOX AADvanced double staining-based flow cytometric method (reference value: 2%); format: functional
PC-3 [23] = assay: Induction of apoptosis in human PC3 cells assessed as late apoptotic/necrotic cells at 2 uM after 16 hrs by F2N12S/CYTOX AADvanced double staining-based flow cytometric method (reference value: 3%); format: functional
PC-3 [24] = assay: Induction of apoptosis in human PC3 cells assessed as viable cells at 4 uM after 16 hrs by F2N12S/CYTOX AADvanced double staining-based flow cytometric method (reference value: 95%); format: functional; details: PC-3, 16 h, read-out: Activity
PC-3 [25] = assay: Induction of apoptosis in human PC3 cells assessed as late apoptotic/necrotic cells at 4 uM after 16 hrs by F2N12S/CYTOX AADvanced double staining-based flow cytometric method (reference value: 3%); format: functional
PC-3 [26] = assay: Induction of apoptosis in human PC3 cells assessed as viable cells at 6 uM after 16 hrs by F2N12S/CYTOX AADvanced double staining-based flow cytometric method (reference value: 95%); format: functional; details: PC-3, 16 h, read-out: Activity
PC-3 [27] = assay: Induction of apoptosis in human PC3 cells assessed as early apoptotic cells at 6 uM after 16 hrs by F2N12S/CYTOX AADvanced double staining-based flow cytometric method (reference value: 2%); format: functional
PC-3 [28] = assay: Induction of apoptosis in human PC3 cells assessed as late apoptotic/necrotic cells at 6 uM after 16 hrs by F2N12S/CYTOX AADvanced double staining-based flow cytometric method (reference value: 3%); format: functional
PC-3 [29] = assay: Induction of apoptosis in human PC3 cells assessed as viable cells at 8 uM after 16 hrs by F2N12S/CYTOX AADvanced double staining-based flow cytometric method (reference value: 95%); format: functional; details: PC-3, 16 h, read-out: Activity
PC-3 [30] = assay: Induction of apoptosis in human PC3 cells assessed as early apoptotic cells at 8 uM after 16 hrs by F2N12S/CYTOX AADvanced double staining-based flow cytometric method (reference value: 2%); format: functional
PC-3 [31] = assay: Induction of apoptosis in human PC3 cells assessed as late apoptotic/necrotic cells at 8 uM after 16 hrs by F2N12S/CYTOX AADvanced double staining-based flow cytometric method (reference value: 3%); format: functional
PC-3 [32] = assay: Induction of apoptosis in human PC3 cells assessed as viable cells at 10 uM after 16 hrs by F2N12S/CYTOX AADvanced double staining-based flow cytometric method (reference value: 95%); format: functional; details: PC-3, 16 h, read-out: Activity
PC-3 [33] = assay: Induction of apoptosis in human PC3 cells assessed as early apoptotic cells at 10 uM after 16 hrs by F2N12S/CYTOX AADvanced double staining-based flow cytometric method (reference value: 2%); format: functional
PC-3 [34] = assay: Induction of apoptosis in human PC3 cells assessed as late apoptotic/necrotic cells at 10 uM after 16 hrs by F2N12S/CYTOX AADvanced double staining-based flow cytometric method (reference value: 3%); format: functional
PC-3 [35] = assay: Induction of apoptosis in human PC3 cells assessed as viable cells at 15 uM after 16 hrs by F2N12S/CYTOX AADvanced double staining-based flow cytometric method (reference value: 95%); format: functional; details: PC-3, 16 h, read-out: Activity
PC-3 [36] = assay: Induction of apoptosis in human PC3 cells assessed as early apoptotic cells at 15 uM after 16 hrs by F2N12S/CYTOX AADvanced double staining-based flow cytometric method (reference value: 2%); format: functional
PC-3 [37] = assay: Induction of apoptosis in human PC3 cells assessed as late apoptotic/necrotic cells at 15 uM after 16 hrs by F2N12S/CYTOX AADvanced double staining-based flow cytometric method (reference value: 3%); format: functional
Rattus norvegicus [38] = assay: Acute toxicity in Sprague-Dawley rat at 10 mg/kg administered via oral gavage; format: organism-based; details: in vivo; how it was run: as §2
[39] = Drug metabolism in human liver microsomes assessed as (1Z,4E)-1-(1-ethyl-1H-benzo[d]imidazol-2-yl)-1-hydroxy-5-(2-methyl-4-(trifluoromethyl)thiazol-5-yl)penta-1,4-dien-3-one formation at 10 mM after 60 mins by UHPLC analysis; format: ADME, microsome
How it was run: (§3)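 Pooled human liver microsomes in potassium phosphate buffer (pH 7.4) with NADPH solutions A and B were preincubated for 5 min at 37 °C. Compound was then added from a 10 mM stock (3 μL into 300 μL total) and incubated 60 min at 37 °C. Reactions were quenched with an equal volume of methanol and centrifuged (10,000 × g, 4 min, 4 °C). Supernatant went to UHPLC–high-resolution MS for metabolite identification.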

[40] = Drug metabolism in human liver microsomes assessed as (1Z,4E)-5-(1-ethyl-1H-benzo[d]imidazol-2-yl)-1-hydroxy-1-(2-methyl-4-(trifluoromethyl)thiazol-5-yl)penta-1,4-dien-3-one formation at 10 mM after 60 mins by UHPLC analysis; format: ADME, microsome; how it was run: as §3
[41] = Retention time of the compound; format: physicochemical

CCCn1ccnc1/C=C/C(=O)/C=C/c1nc2ccccc2n1CCC
IC50 (PC-3 [1]): 100 nM
IC50 (DU-145 [2]): 220 nM
IC50 (LNCaP [3]): 220 nM
Ratio IC50 (PC-3 [4]): 254
Ratio IC50 (DU-145 [5]): 119
Ratio IC50 (LNCaP [6]): 62
IC50 (PWR-1E [7]): 20 nM
Ratio IC50 (PWR-1E [8]): 443
IC50 [9]: 350 nM
IC50 (VCaP): 1120 nM
IC50 (CWR22R): 220 nM
concentration at 1 h [10]: 114 ng/mL
concentration at 3 h [11]: 196 ng/mL
concentration at 6 h [12]: 281 ng/mL
concentration at 24 h [13]: 86 ng/mL
Tmax [14]: 6 h
Cmax [15]: 281 ng/mL
AUC [16]: 4390 ng·h/mL
Activity (Rattus norvegicus [17]): Toxic
Activity (PC-3 [18]): 78%
Activity (PC-3 [19]): 76%
Activity (PC-3 [20]): 14%
viability at 2 µM (PC-3 [21]): 93%
Activity (PC-3 [22]): 3%
Activity (PC-3 [23]): 4%
viability at 4 µM (PC-3 [24]): 55%
Activity (PC-3 [25]): 23%
viability at 6 µM (PC-3 [26]): 22%
Activity (PC-3 [27]): 43%
Activity (PC-3 [28]): 35%
viability at 8 µM (PC-3 [29]): 13%
Activity (PC-3 [30]): 45%
Activity (PC-3 [31]): 42%
viability at 10 µM (PC-3 [32]): 8%
Activity (PC-3 [33]): 49%
Activity (PC-3 [34]): 43%
viability at 15 µM (PC-3 [35]): 1%
Activity (PC-3 [36]): 52%
Activity (PC-3 [37]): 47%

CCn1c(/C=C/C(=O)/C=C/c2sc(C)nc2C(F)(F)F)nc2ccccc21
IC50 (PC-3 [1]): 230 nM
IC50 (DU-145 [2]): 500 nM
IC50 (LNCaP [3]): 250 nM
Ratio IC50 (PC-3 [4]): 110
Ratio IC50 (DU-145 [5]): 53
Ratio IC50 (LNCaP [6]): 54
IC50 (PWR-1E [7]): 80 nM
IC50 [9]: 380 nM
IC50 (VCaP): 1410 nM
IC50 (CWR22R): 220 nM
concentration at 1 h [10]: 112 ng/mL
concentration at 3 h [11]: 982 ng/mL
concentration at 6 h [12]: 1230 ng/mL
concentration at 24 h [13]: 314 ng/mL
Tmax [14]: 6 h
Cmax [15]: 3.25 µM
AUC [16]: 18300 ng·h/mL
Activity (Rattus norvegicus [38]): Non-Toxic
Drug metabolism [39]: Metabolite_Detected
Drug metabolism [40]: Metabolite_Detected
Retention_time [41]: 5.05 min
